From publication PMC9444042 (Neurotoxicology, 2021)
“Also recorded” adds a separate entry of the source. Where two headings read alike, the source gives them in different places.

What was measured:
[1] = system: iPSC-derived human spinal motor neurons; assay type: cell-based
[2] = system: iPSC-derived human cortical glutamatergic neurons; assay type: cell-based
[3] = system: GFP-labeled iPSC-derived human neurons; assay type: cell-based
LUHMES = conditions: NeuriTox test, IC50 (viability/neurite area) ratio ≥4; ref Delp et al., 2018; cited from earlier work
[4] = system: iPSC-derived human spinal motor neurons; test: Cell viability / cytotoxicity; assay type: cell-based
In short: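 GFP-expressing iPSC-derived motor neurons were seeded at 800 cells/well on PDL-coated 1536-well plates and grown 40 h at 37 °C. Test compound was then added at 11 concentrations (1.56 nM–92 μM, 1:3) and exposed 24 and 48 h. Cells were counted as number of objects from GFP high-content images (488/530 nm, 20×, four fields/well). Values were normalized to 46 μM rotenone (−100%) and 0.46% DMSO (0%), in triplicate.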

PeriTox test cells = conditions: IC50 (viability/neurite area) ratio ≥3, ref Delp et al., 2018; cited from earlier work
[5] = motor neurons, active at either 24 or 48 hours, 1.56 nM to 92 μM
[6] = cortical neurons, active at either 24 or 48 hours, 1.56 nM to 92 μM
[7] = cortical and/or motor neurons, not specified, 24 or 48 hours, up to 92 μM
[8] = cortical neurons, 24 hours of treatment
[9] = cortical neurons, 48 hours of treatment

With `Brc1ccc(Oc2ccc(Br)cc2Br)c(Br)c1` [2,2′,4,4′-tetrabromodiphenyl ether] the “neurite outgrowth inhibition (activity call)” value [1, 5] was “affected”, the “neurite outgrowth inhibition (activity call)” value ([1]; motor neurons, active at either 24 or 48 hours, 1.56 nM to 92 μM, listed as 2,2’,4,4’-tetrabromodiphenyl ether) was “inhibited” and the “neurite outgrowth inhibition (activity call)” value [2, 6] was “only affected neurite outgrowth in motor neurons”.
In the case of `CCCCC(CC)COC(=O)c1cc(Br)c(Br)c(Br)c1Br` (stereo not drawn) [2-ethylhexyl-2,3,4,5-tetrabromobenzoate], the “neurite outgrowth inhibition in this study (activity call)” value [3, 7] is reported as “inhibit neurite outgrowth”.
For `CC(C)(c1cc(Br)c(O)c(Br)c1)c1cc(Br)c(O)c(Br)c1` [3,3’,5,5’-tetrabromobisphenol A], the “neurite outgrowth inhibition (activity call)” value [2, 6] was “inhibited”.
With `COc1cc2c(c(OC)c1OC)-c1ccc(OC)c(=O)cc1[C@@H](NC(C)=O)CC2` [Colchicine] the “neurite outgrowth inhibition (activity call)” value [1, 5] was “inhibited” and the “neurite outgrowth inhibition (activity call)” value [2, 6] was “inhibited”.
For `CC/C(=C(/CC)c1ccc(O)cc1)c1ccc(O)cc1` [Diethylstilbestrol], the “selective effect on neurite outgrowth” value (LUHMES) is given as “selective effects”.
In the case of `O=C1O[C@H]([C@@H](O)CO)C(O)=C1O` [L-ascorbic acid], the cytotoxicity [4] is reported as “cytotoxic” and the “neurite outgrowth inhibition in this study (activity call)” value [3, 7] is reported as “inhibitor of neurite outgrowth”.
For `CCCCCC` [N-hexane, n-hexane], the “neurite outgrowth inhibition in this study (activity call)” value [3] was “not have been active”.
For `CC(C)[C@@H]1NC(=O)[C@H](C)OC(=O)[C@@H](C(C)C)NC(=O)[C@@H](C(C)C)OC(=O)[C@H](C(C)C)NC(=O)[C@H](C)OC(=O)[C@@H](C(C)C)NC(=O)[C@@H](C(C)C)OC(=O)[C@H](C(C)C)NC(=O)[C@H](C)OC(=O)[C@@H](C(C)C)NC(=O)[C@@H](C(C)C)OC1=O` [Valinomycin], the “selective effect on neurite outgrowth in this study” value ([3]; neuron type not specified) is listed as “selective effects”, the “selective effect on neurite outgrowth” value (LUHMES) is listed as “selective effects” and the “selective effect on neurite outgrowth” value (PeriTox test cells) is listed as “selective effects”.
For `c1ccc2cc3ccccc3cc2c1` [anthracene], the “neurite outgrowth inhibition (activity call)” value [1, 5] was “affected” and the “neurite outgrowth inhibition (activity call)” value [2, 6] was “only affected neurite outgrowth in motor neurons”.
For `CN(C)c1ccc(C(=N)c2ccc(N(C)C)cc2)cc1.Cl` [auramine O], the “neurite outgrowth inhibition in this study (activity call)” value [3, 7] was “inhibit neurite outgrowth”.
In the case of `c1ccc2c(c1)-c1cccc3c1c-2cc1ccccc13` [benzo (b) fluoranthene], the “neurite outgrowth inhibition (activity call)” value [2] is reported as “active”.
With `Oc1ccc(C(c2ccc(O)cc2)(C(F)(F)F)C(F)(F)F)cc1` [bisphenol AF] the “neurite outgrowth inhibition (activity call)” value [2, 6] was “inhibitory effects; also recorded: inhibited” and the “neurite outgrowth inhibition in this study (activity call)” value [3, 7] was “inhibit neurite outgrowth”.
With `CC(C)(c1ccc(O)cc1)c1ccc(O)cc1` [bisphenol A] the “neurite outgrowth inhibition (activity call)” value [2, 8] was “not active” and the “neurite outgrowth inhibition (activity call)” value [2, 9] was “active; also recorded: inhibitory effects”.
In the case of `Cn1c(=O)c2c(ncn2C)n(C)c1=O` [caffeine], the “neurite outgrowth inhibition (activity call)” value [1] is reported as “inhibited; also recorded: affected”, the “neurite outgrowth inhibition (activity call)” value [2] is reported as “only affected neurite outgrowth in motor neurons” and the “neurite outgrowth inhibition in this study (activity call)” value [3, 7] is reported as “inhibit neurite outgrowth”.
With `CC1(C)[C@H](C(=O)O[C@H](C#N)c2cccc(Oc3ccccc3)c2)[C@@H]1C=C(Br)Br` [deltamethrin] the “neurite outgrowth inhibition (activity call)” value [2, 8] was “not active” and the “neurite outgrowth inhibition (activity call)” value [2, 9] was “active; also recorded: inhibitory effects”.
For `C[C@]12CC[C@@H]3c4ccc(O)cc4CC[C@H]3[C@@H]1CC[C@@H]2O` [estradiol], the “neurite outgrowth inhibition in this study (activity call)” value [3, 7] was “inhibit neurite outgrowth”.
In the case of `CCCCC(CC)COP(=O)(Oc1ccccc1)Oc1ccccc1` (stereo not drawn) [ethylhexyl diphenyl phosphate, 2-ethylhexyl diphenyl phosphate], the “neurite outgrowth inhibition (activity call)” value [2, 8] is reported as “active”.
For `CC(=O)[O-].CC(=O)[O-].O.O.O.[Pb+2]` [lead (II) acetate trihydrate], the “neurite outgrowth inhibition in this study (activity call)” value [3, 7] was “inhibit neurite outgrowth”.
With `[CH3][Hg][Cl]` [methyl mercuric (II) chloride] the “neurite outgrowth inhibition (activity call)” value [1, 5] was “inhibited” and the “neurite outgrowth inhibition (activity call)” value [2, 6] was “inhibited”.
In the case of `CCOP(=S)(OCC)Oc1ccc([N+](=O)[O-])cc1` [parathion], the “neurite outgrowth inhibition (activity call)” value [2, 6] is reported as “inhibitory effects; also recorded: inhibited”.
In the case of `CCC1(c2ccccc2)C(=O)NC(=O)NC1=O` [phenobarbital], the “neurite outgrowth inhibition in this study (activity call)” value [3, 7] is reported as “not be active”.
For `C=C(C)[C@H]1Cc2c(ccc3c2O[C@@H]2COc4cc(OC)c(OC)cc4[C@@H]2C3=O)O1` [rotenone], the “neurite outgrowth inhibition (activity call)” value [1, 5] is listed as “inhibited neurite outgrowth in a concentration dependent manner”, the “neurite outgrowth inhibition (activity call)” value [2, 6] is listed as “inhibited neurite outgrowth in a concentration dependent manner” and the “selective effect on neurite outgrowth” value (LUHMES) is listed as “selective effects”.
For `CC(C)(C)C(O)(CCc1ccc(Cl)cc1)Cn1cncn1` (stereo not drawn) [tebuconazole], the “neurite outgrowth inhibition (activity call)” value [2, 8] was “not active” and the “neurite outgrowth inhibition (activity call)” value [2, 9] was “active; also recorded: inhibitory effects”.
